Measurements as given in the EternaBench riboswitch data.

Tested on: MS2 coat protein
Assay: apparent Kd, MS2 coat protein; higher = weaker binding; RNA-MaP array; FMN 200 µM where present
In short: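 Green signal was scaled to red-channel RNA signal and control-cluster median Fmax, and the apparent Kd was taken as the median of filtered per-cluster binding-curve fits. The binding series used SNAP-549-labelled MS2 coat protein from 0.7 or 1.5 nM, doubling to 3 µM, on designs transcribed by stalled E. coli RNA polymerase on Illumina sequencing-chip clusters. Each series ran without and then with constant ligand in 100 mM Tris-HCl pH 7.5, 80 mM KCl, 4 mM MgCl2, BSA, DTT, yeast tRNA and Tween-20.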

[1] = designed as: OFF switch for flavin mononucleotide, no ligand
[2] = ligand present: flavin mononucleotide, designed as: OFF switch for flavin mononucleotide
[3] = designed as: ON switch for flavin mononucleotide, no ligand
[4] = ligand present: flavin mononucleotide, designed as: ON switch for flavin mononucleotide

Sequence | apparent Kd [1] [nM] | apparent Kd [2] [nM] | apparent Kd [3] [nM] | apparent Kd [4] [nM]
AUCUGCUCGUCAGGAUAUACGUCACUGCGUCAGCAGUGUGGUAAGAUCACAUGAGGAUCACCCAUGUAGAAGGGACGAGCUGAU | 12.9 | 268 | – | –
GGAAAUCAUGUAGGAUAUGCAUGGCGAAGCUACGCAGAAGGACAUGAGGAUCACCCAUGUUAUAGCGUCCGAGAAAGGAUGCAC | 38.8 | 162 | – | –
AGUUAAUAUCGAGGAUAUCCUCUACCACAUGAGGAUCACCCAUGUAUGCAUGGAGAAGGCGAUAUUAACAGCAUGUUACAUGCA | – | – | 157 | 8.62
ACUAGAUGCGUGAAAUAACACAUGAGGAUCACCCAUGUGACGCAGGAUAUAACCAGAUCAGAAAGUUAGAAGGGUGAGCACGCA | – | – | 60.8 | 31.8
AAUUUACAGCUAGGAUAUACAUGAGGAUCACCCAUGUAAUGAUCGGAUCUUAUGAUCGUAUCCGUGUAGAAGGAGCAAAUAAGA | 8.12 | 8.8 | – | –
GGUACUCAAAGAGUACCAAUACGAACAUGAGGAUCACCCAUGUAGGAUAUGCUACUCAAAGAGUAGCAGAAGGACGUGUACCUU | 24.7 | 54 | – | –
CCUAGUUGGUAAGGAUAUCCUACACUAUUCUGACCCGUGCAAGCUACAUGAGGAUCACCCAUGUGGGAGAAGGUGCGUCAACGC | 13.8 | 15.2 | – | –
AACGCGUCAGGAUAUAGCGAAACUUAGGUAGUACAACCAUACUAGAAGGGACAUGAGGAUCACCCAUGUGGGUA | 209 | 104 | – | –
UCAUAUAUACAAGGAUAUCAAUGAUUUAUAGAUCCUACAUGAGGAUCACCCAUGUUUUUAUAUUUUGAGAAGGUGUAGUGUCUU | – | – | 214 | 333
UUAAAUCAUGUAGGAUAUGCAUGGCGAAGCUACGCAGAAGGACAUGAGGAUCACCCAUGUGCUAGCGUCUGAGAACAGAUGCAA | 42 | 235 | – | –
AUAGGGCUACACUGAAAGACACAUGAGGAUCACCCAUGUGAGAGAAGGGCUUCUGGAGGGCUGAGGUAGGAUAUUUCACCUGGG | 18.6 | 22.6 | – | –
ACAUUGCGAGGAUAUACAUGAGGAUCACCCAUGUGGUAGUAGAUACGGUAGGGCUAGUGUAGAAGGUGUCAUGG | 137 | 131 | – | –
ACAAAUGGAGGAUAUACAUGAGGAUCACCCAUGUAUAUCCUACAUAUGUGAUCUUUAUGUAGAAGGCCAUUUGA | 12.2 | 11.5 | – | –
AAAAAACAUGAGGAUCACCCAUGUGAGGAUAUCACUAGUCAGUCCUCGGAGUGAGUUCUGAGAAGGCACAUAAA | 118 | 106 | – | –
UUUACAUGAGGAUCACCCAUGUAUGUCACCCAUGUGUGUAAUCAGGAUAUGAUAUCAAUAAUAAAUUAGAAGGGAUAACAUGAG | – | – | 59.5 | 75.1
UCACGGGAUUGAGGAUAUAUAUUAAUUUUUACAAUAGAAGGCAAAUUGUUAGUUUUUUCACUUUACAUGAGGAUCACCCAUGUU | 26.2 | 24 | – | –
UCAUUUCUGAAAGGAUAUUAAUUCAUGACGAUACAUGAGGAUCACCCAUGUUAAGAAGGUUCAAAUACAAAUAAUGCAUUGUUC | 13.2 | 11.1 | – | –
CCUGCACAUGAGGAUCACCCAUGUCAGGAUAUCUCGCCGUGUGGAGCAACACGGUAUAAGAGAAGGGACACGGG | 28.7 | 25.7 | – | –
GCCUCAUCCGUCAGGAUAUACAGCCGCUCCCUGUUGUAGAAGGGACAUGAGGAUCACCCAUGUACGUACCACCC | 53.6 | 117 | – | –
ACAAUACAUGAGGAUCACCCAUGUUAGGAUAUACGCAUGCAUGCAUGCAUGCAUGCAAGUAGAAGGAACCAUGC | 28.6 | 26.8 | – | –
UAUAUAUAGUAAGGAUAUGUAUUAAUUUUACAAACAGAAGGUACUGACAUGAGGAUCACCCAUGUUUUAGUGUGGGCAUGUAGA | 59.9 | 72.6 | – | –
UUCUUUCCUCAUGUACAUGAGGAACAUGAGGAUCACCCAUGUAGAAGGAUUUCCAUUAAAUUAAAAUAGGAUAUACAUAUAUUU | 18.6 | 16.7 | – | –
GUAGCUAUCGGAGGAUAUUCAUACUGGAAACGGACAUGAGGAUCACCCAUGUGGCGAAAGCCUUGGGAGAAGGCUGAUAGCUAC | – | – | 139 | 7.72
